Screening results deposited in PubChem BioAssay by NMMLSC.
MEKK3 PB1 HTS – MEKK3-MEK5 PB1 interaction, increase or decrease | Q99759 | binding response (% of control), % at 10 µM | 290,000 compounds, 1.4% hits | bead-based flow cytometry, Alexa488-MEK5 binding to MEKK3; actives lie on both sides; 0 = blocked by unlabeled MEK5, 100 = vehicle;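 active means binding response more than 3 SD above or below the average of its plate-row segment, actives on both sides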;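 further: Alexa488 bead fluorescence after subtracting the streptavidin-only scavenger bead signal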
Target sequence (Q99759 whole entry, looked up): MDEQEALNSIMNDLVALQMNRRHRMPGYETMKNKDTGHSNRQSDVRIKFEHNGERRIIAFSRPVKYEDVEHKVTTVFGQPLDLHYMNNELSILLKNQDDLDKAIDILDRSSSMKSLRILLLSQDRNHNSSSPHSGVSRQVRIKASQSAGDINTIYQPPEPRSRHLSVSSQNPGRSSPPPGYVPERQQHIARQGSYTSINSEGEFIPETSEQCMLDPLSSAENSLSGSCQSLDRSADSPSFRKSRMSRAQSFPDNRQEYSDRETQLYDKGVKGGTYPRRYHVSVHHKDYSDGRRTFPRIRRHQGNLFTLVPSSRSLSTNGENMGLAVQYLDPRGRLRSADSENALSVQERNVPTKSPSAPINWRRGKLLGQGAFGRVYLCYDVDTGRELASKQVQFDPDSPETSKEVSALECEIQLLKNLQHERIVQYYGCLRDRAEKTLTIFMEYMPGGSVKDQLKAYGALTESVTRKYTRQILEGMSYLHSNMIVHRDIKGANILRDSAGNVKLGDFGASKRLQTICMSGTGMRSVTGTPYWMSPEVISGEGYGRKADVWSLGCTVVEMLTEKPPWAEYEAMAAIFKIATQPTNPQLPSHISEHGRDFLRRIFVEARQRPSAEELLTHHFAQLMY
Arrestin-AP2 inh – human beta-arrestin and AP2 interaction inhibition; FITC-arrestin peptide / GST-AP2 beads, flow cytometry; AP2 beta2 appendage carries R879A mutation; inhibition, % at 10 µM; 340,000 compounds, 0.31% hits; AID 504490;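 active means inhibition above a set limit, near 3 SD of compounds lacking own fluorescence, cut at about 54% in these data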;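 further: plate controls were DMSO wells for no effect and 5 µM unlabelled arrestin peptide for full effect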
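Test system: GST-tagged AP2 beta2-adaptin appendage (R879A) on 4 µm glutathione beads; also added: fluorescein-tagged arrestin peptide at 50 nM final; timing: 12 min plus 1 h, RT; signal: flow cytometry, FL1 (488/535 nm); read-out: percent drop in bead-associated FITC signal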
MEKK2 WT-MEK5 – raises or lowers MEK5 binding to wildtype human MEKK2 PB1 domain | bead flow cytometry, Alexa488-MEK5 binding to MEKK2 WT; actives lie on both sides | binding response (% of control), % at 10 µM | 290,000 compounds, 1.1% hits | AID 1531; in the data active means binding response below about 67% or above about 130%
MEKK2mut PB1 HTS – signal of MEK5 binding to mutant human MEKK2 PB1 domain; bead flow cytometry, Alexa488-MEK5 binding to MEKK2 mutant; percent response, % at 10 µM; 290,000 compounds, 0.35% hits; AID 1530; in the data active means percent response above about 24%, passing the limit was not always enough
MEKK2wt confirm – raises or lowers MEK5 binding to wildtype human MEKK2, retest | shares compounds with MEKK3 PB1 HTS | bead flow cytometry, Alexa488-MEK5 binding to MEKK2 WT; actives lie on both sides | binding response (% of control), % at 10 µM | 5,900 compounds, 2.4% hits | AID 1892; in the data active means binding response below about 16% or above about 210%; inactive means in between
MEKK2mut-MEK5 – signal of MEK5 binding to mutant human MEKK2, retest; bead flow cytometry, Alexa488-MEK5 binding to MEKK2 mutant; shares compounds with MEKK3 PB1 HTS; percent response, % at 10 µM; 5,900 compounds, 2% hits; in the data active means percent response mostly above about 71%, no sharp cut-off; inactive means mostly below about 38%;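 further: higher means compound restores mutant binding toward wildtype level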
MEKK3 confirm – confirmation of inhibitors of MEK5 binding to human MEKK3; bead flow cytometry, Alexa488-MEK5 binding to MEKK3; stronger effect = lower value; 5,900 compounds, 1.8% hits; shares compounds with MEKK3 PB1 HTS; AID 1894; binding response (% of control), % at 10 µM;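 active means binding response below 72% of control, or above a set upper limit, though filed actives all read lower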;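 further: 100% = DMSO only wells and 0% = binding blocked by excess unlabeled MEK5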
Starred values were filed as active, the others as inactive; / = not tested or not shown; [ ] = remark or other dose. In the library only some 2.3% were active in any assay of this set; here they are far more common.

SMILES	MEKK3 PB1 HTS	Arrestin-AP2 inh	MEKK2 WT-MEK5	MEKK2mut PB1 HTS	MEKK2wt confirm	MEKK2mut-MEK5	MEKK3 confirm
Cc1ccccc1C(=O)NC1CCN(CC(=O)Nc2ccc3c(c2)OCCO3)CC1	88.0	7.8	89.0	-14.0	/	/	/
COc1cccc(CNCCc2c[nH]c3ccccc23)c1OCc1ccc(F)cc1	111.0	-12.2	165.0*	39.0*	131.0	22.0	101.0
CN(C)c1c2ccccc2nc2c(F)c(F)c(F)c(F)c12	101.0	21.3	94.0	-3.0	/	/	/
Cc1ccc(S(=O)(=O)N2CCN(C(=O)COC(=O)COc3cccc(C(F)(F)F)c3)CC2)c(C)c1	/	-16.9	/	/	/	/	/
Cc1nc2ccc(NC(=O)c3cc([N+](=O)[O-])cc([N+](=O)[O-])c3Cl)cc2s1	103.0	0.6	113.0	19.0	/	/	/
COc1ccc(Cl)cc1NC(=O)Nc1cnccn1	101.0	-2.4	106.0	7.0	/	/	/
CNC(=O)c1cc2ccccc2o1	124.0*	9.3	119.0	7.0	91.0	-6.0	90.0
CCCCNC(=O)C1CCCN1C(=O)NC1CCCCC1 (stereo not given)	2.0*[inhibitor]	22.0	3.0*[inhibitor]	0.0	96.0	-6.0	98.0
CCOCCCNC(=O)c1cc2c(s1)-c1ccccc1SC2	101.0	9.3	101.0	-1.0	/	/	/
CCN(CCNC(=O)c1ccc(C#N)cc1)c1cccc(C)c1	102.0	25.5	99.0	-2.0	/	/	/
O=C(Nc1ccccn1)C1CCCN1S(=O)(=O)c1ccc(Cl)cc1 (stereo not given)	100.0	-7.3	107.0	5.0	/	/	/
O=C(CSc1ccc([N+](=O)[O-])cn1)Nc1cc(C(F)(F)F)ccc1N1CCOCC1	106.0	-9.4	105.0	6.0	/	/	/
Cc1ccc(NC(=O)c2cc(Cl)ccc2[N+](=O)[O-])cc1C	102.0	-19.9	104.0	-2.0	/	/	/
CC(=O)Nc1cc[n+](C(C)C(=O)c2ccc(Cl)cc2)cc1 (stereo not given)	41.0*[inhibitor]	-11.6	54.0	-14.0	103.0	0.0	100.0
Cc1c(CN2CCC(Oc3ccc(C(=O)N4CCCCC4)cc3)CC2)cnn1C	102.0	-0.8	109.0	7.0	/	/	/
Cc1ccc(C(=O)Nc2ccc3c(c2)C(=O)NC3=O)cc1	99.0	12.7	96.0	0.0	/	/	/
CC(C)(C)c1ccc(NC(=O)c2c(F)cccc2Cl)cc1	47.0*[inhibitor]	6.3	34.0*[inhibitor]	-61.0	105.0	5.0	105.0
Cc1ccc(O)c(N=Nc2ccc(S(=O)(=O)N3CCCC3)cc2)c1	132.0*	-2.0	120.0	27.0	102.0	1.0	101.0
Cc1ccc2c(c1)CCCN2CC(=O)N(C)c1c(N)n(Cc2ccccc2)c(=O)[nH]c1=O	/	15.2	/	/	/	/	/
C=CCNc1nc(NCc2ccccc2)c(C#N)c2c1CN(C)CC2	104.0	1.8	121.0	9.0	/	/	/
CCOc1cc(/C=N/O)cc(Br)c1OCC	124.0*	6.6	100.0	6.0	103.0	0.0	102.0
CNS(=O)(=O)c1ccc(NCC2COc3ccccc3O2)c([N+](=O)[O-])c1 (stereo not given)	133.0*	-10.3	103.0	-1.0	102.0	0.0	101.0
OCCn1c(C(F)(F)F)nc2ccccc21	106.0	3.5	100.0	-4.0	/	/	/
O=C(COc1ccc2c(c1)CCC2)N1CCN(c2ccccc2F)CC1	142.0*	8.2	109.0	0.0	108.0	6.0	104.0
CCCCN(C(=O)Nc1ccc(OCC)cc1)C1CCN(C(C)=O)CC1	93.0	-6.9	-1.0*[inhibitor]	-3.0	101.0	3.0	98.0
SMILES	MEKK3 PB1 HTS	Arrestin-AP2 inh	MEKK2 WT-MEK5	MEKK2mut PB1 HTS	MEKK2wt confirm	MEKK2mut-MEK5	MEKK3 confirm
Nc1ccc(C(=O)OCC(=O)N2CCN(C(=O)c3ccco3)CC2)cc1[N+](=O)[O-]	134.0*	5.6	105.0	0.0	105.0	8.0	107.0
CC(OC(=O)CNC(=O)c1ccccc1F)C(=O)Nc1nc(-c2ccccc2)cs1 (stereo not given)	94.0	/	92.0	-3.0	/	/	/
COc1cc(O)c(C(CCN2CCCC(C)C2)c2cc(OC)c(OC)c(OC)c2)c(OC)c1 (stereo not given)	94.0	4.7	95.0	1.0	/	/	/
CCOC(=O)C1=C(N)OC2=C(C(=O)CC(C)(C)C2)C1c1ccc(CC)s1 (stereo not given)	40.0*[inhibitor]	-3.9	41.0*[inhibitor]	-15.0	95.0	-4.0	102.0
CCc1cc(=S)n2c([nH]c3ccccc32)c1C#N	97.0	-10.9	85.0	-6.0	/	/	/
COCCn1c(SCC(=O)Nc2ccc(N3CCOCC3)cc2)nc2ccccc21	103.0	18.1	117.0	25.0	/	/	/
CCOC(=O)c1ccc2c(c1)nc(SCC(=O)c1cc3ccccc3o1)n2CC	73.0*[inhibitor]	5.0	55.0*[inhibitor]	-51.0	98.0	-3.0	100.0
COCCn1c(SCc2ccc(F)cc2)nc2ccccc2c1=O	102.0	-0.4	101.0	6.0	/	/	/
CCC(C)NC(=O)c1cc2cc3ccc(OC)cc3nc2s1 (stereo not given)	126.0*	1.8	120.0	5.0	97.0	-4.0	98.0
COc1cc(/C=N/NC(=O)C2c3ccccc3Oc3ccccc32)ccc1O	122.0*	-4.2	125.0	14.0	104.0	0.0	107.0
O=C(COC(=O)Cc1ccccc1[N+](=O)[O-])NCc1ccc(Cl)cc1	143.0*	1.9	107.0	0.0	109.0	1.0	106.0
Nc1c(C(=O)CSc2nc(-c3ccccc3)cs2)c(=O)[nH]c(=O)n1C1CC1	/	17.1	/	/	/	/	/
COc1ccc(C(=O)NC(=S)NNC(=O)c2cnccn2)cc1	114.0	10.2	106.0	0.0	/	/	/
O=C(Nc1ccc(F)cc1)OCCN1CCN(Cc2ccccc2)CCC1=O	2.0*[inhibitor]	9.9	2.0*[inhibitor]	-2.0	103.0	-3.0	100.0
c1ccc2c(c1)cnc1ccccc12	37.0*[inhibitor]	-14.8	33.0*[inhibitor]	-13.0	104.0	3.0	107.0
C1CCCCCC(NCCN2CCNCC2)CCCCC1	105.0	22.1	158.0*	22.0	142.0	19.0	100.0
